Data from ChEMBL document CHEMBL5303300, “EUbOPEN Chemogenomics Library - Multiplex” (2023).
“And” between values parts separate entries of the source, which are not always exact repeats. Equal entries are not always repeated.

Tested on: HEK-293T
Experiment: Multiplex assay against HEK293T
Format: toxicity, cell-based
Conditions: human, number of replicates 2
In short: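 Live cells were stained at seeding with Hoechst33342, BioTracker Green Microtubule Cytoskeleton Dye, MitoTracker Red and Annexin V Alexa Fluor 680. Following compound addition, they were imaged on a CQ1 microscope at 37°C and 5% CO2 and gated by CellPathfinder machine learning into Hoechst high-intensity objects or normal cells, with normal cells split into healthy, pyknosed or fragmented nuclei and pyknosed cells into mitotic or apoptotic. Tubulin, mitochondrial-mass and membrane-permeability phenotypes are per cents of healthy-nucleus cells.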

[1] = 12 h, 1 µM, compound concentration 1 uM
[2] = 12 h, 10 µM, compound concentration 10 uM
[3] = 24 h, 1 µM, compound concentration 1 uM
[4] = 24 h, 10 µM, compound concentration 10 uM
[5] = 48 h, 1 µM, compound concentration 1 uM
[6] = 48 h, 10 µM, compound concentration 10 uM

CSc1cc2c(cc1C(F)(F)F)N(C(=O)Nc1cccnc1)CC2
Population Apoptotic (%) [1]: 48% and 46%
Population Fragmented Nuclei (%) [1]: 2% and 3%
Population Healthy Nuclei (%) [1]: 87% and 85%
Population Hoechst High Intensity Objects (%) [1]: 4% and 5%
Population Membrane Permeable-Phenotype (%) [1]: 4% and 3%
Population Mitochondria Different-Phenotype (%) [1]: 9% and 18%
Population Mitotic Cells (%) [1]: 51% and 53%
Population Normal (%) [1]: 95% and 94%
Population Pyknosed Nuclei (%) [1]: 10%
Population Tubulin-Different-Phenotype (%) [1]: 41% and 47%
Total Cell Count [1]: 690 and 549
Population Apoptotic (%) [2]: 51% and 43%
Population Fragmented Nuclei (%) [2]: 5% and 2%
Population Healthy Nuclei (%) [2]: 84%
Population Hoechst High Intensity Objects (%) [2]: 5%
Population Membrane Permeable-Phenotype (%) [2]: 3%
Population Mitochondria Different-Phenotype (%) [2]: 5% and 14%
Population Mitotic Cells (%) [2]: 48% and 56%
Population Normal (%) [2]: 94%
Population Pyknosed Nuclei (%) [2]: 9% and 12%
Population Tubulin-Different-Phenotype (%) [2]: 39%
Total Cell Count [2]: 679 and 494
Population Apoptotic (%) [3]: 25% and 42%
Population Fragmented Nuclei (%) [3]: 5% and 4%
Population Healthy Nuclei (%) [3]: 88% and 87%
Population Hoechst High Intensity Objects (%) [3]: 6% and 5%
Population Membrane Permeable-Phenotype (%) [3]: 2%
Population Mitochondria Different-Phenotype (%) [3]: 3% and 6%
Population Mitotic Cells (%) [3]: 74% and 57%
Population Normal (%) [3]: 93% and 94%
Population Pyknosed Nuclei (%) [3]: 5% and 8%
Population Tubulin-Different-Phenotype (%) [3]: 27% and 31%
Total Cell Count [3]: 1189 and 774
Population Apoptotic (%) [4]: 20% and 36%
Population Fragmented Nuclei (%) [4]: 10% and 6%
Population Healthy Nuclei (%) [4]: 85% and 87%
Population Hoechst High Intensity Objects (%) [4]: 5% and 7%
Population Membrane Permeable-Phenotype (%) [4]: 3% and 2%
Population Mitochondria Different-Phenotype (%) [4]: 2% and 5%
Population Mitotic Cells (%) [4]: 79% and 63%
Population Normal (%) [4]: 94% and 92%
Population Pyknosed Nuclei (%) [4]: 4% and 6%
Population Tubulin-Different-Phenotype (%) [4]: 26% and 21%
Total Cell Count [4]: 1164 and 681
Population Apoptotic (%) [5]: 5% and 7%
Population Fragmented Nuclei (%) [5]: 14% and 9%
Population Healthy Nuclei (%) [5]: 83% and 88%
Population Hoechst High Intensity Objects (%) [5]: 9% and 10%
Population Membrane Permeable-Phenotype (%) [5]: 6% and 4%
Population Mitochondria Different-Phenotype (%) [5]: 0%
Population Mitotic Cells (%) [5]: 94% and 92%
Population Normal (%) [5]: 90% and 89%
Population Pyknosed Nuclei (%) [5]: 2%
Population Tubulin-Different-Phenotype (%) [5]: 14% and 17%
Total Cell Count [5]: 2977 and 1800
Population Apoptotic (%) [6]: 5% and 6%
Population Fragmented Nuclei (%) [6]: 20% and 12%
Population Healthy Nuclei (%) [6]: 77% and 84%
Population Hoechst High Intensity Objects (%) [6]: 9% and 7%
Population Membrane Permeable-Phenotype (%) [6]: 7% and 6%
Population Mitochondria Different-Phenotype (%) [6]: 0% and 1%
Population Mitotic Cells (%) [6]: 94% and 93%
Population Normal (%) [6]: 90% and 92%
Population Pyknosed Nuclei (%) [6]: 1% and 2%
Population Tubulin-Different-Phenotype (%) [6]: 11% and 13%
Total Cell Count [6]: 2869 and 1725

CC1=C(C)C(=O)C(C(CCCCCC(=O)O)c2ccccc2)=C(C)C1=O (configuration not stated) [SERATRODAST]
Population Apoptotic (%) [1]: 63% and 56%
Population Fragmented Nuclei (%) [1]: 4% and 5%
Population Healthy Nuclei (%) [1]: 78% and 82%
Population Hoechst High Intensity Objects (%) [1]: 12% and 8%
Population Membrane Permeable-Phenotype (%) [1]: 2% and 0%
Population Mitochondria Different-Phenotype (%) [1]: 18% and 13%
Population Mitotic Cells (%) [1]: 36% and 43%
Population Normal (%) [1]: 87% and 91%
Population Pyknosed Nuclei (%) [1]: 17% and 12%
Population Tubulin-Different-Phenotype (%) [1]: 49% and 39%
Total Cell Count [1]: 511 and 624
Population Apoptotic (%) [2]: 47% and 51%
Population Fragmented Nuclei (%) [2]: 4% and 5%
Population Healthy Nuclei (%) [2]: 87% and 85%
Population Hoechst High Intensity Objects (%) [2]: 7%
Population Membrane Permeable-Phenotype (%) [2]: 4% and 2%
Population Mitochondria Different-Phenotype (%) [2]: 8% and 11%
Population Mitotic Cells (%) [2]: 52% and 48%
Population Normal (%) [2]: 92%
Population Pyknosed Nuclei (%) [2]: 7% and 9%
Population Tubulin-Different-Phenotype (%) [2]: 39% and 43%
Total Cell Count [2]: 857 and 708
Population Apoptotic (%) [3]: 52% and 55%
Population Fragmented Nuclei (%) [3]: 6% and 7%
Population Healthy Nuclei (%) [3]: 79% and 81%
Population Hoechst High Intensity Objects (%) [3]: 9%
Population Membrane Permeable-Phenotype (%) [3]: 1%
Population Mitochondria Different-Phenotype (%) [3]: 3%
Population Mitotic Cells (%) [3]: 47% and 44%
Population Normal (%) [3]: 90%
Population Pyknosed Nuclei (%) [3]: 13% and 10%
Population Tubulin-Different-Phenotype (%) [3]: 19% and 16%
Total Cell Count [3]: 827 and 1038
Population Apoptotic (%) [4]: 28% and 42%
Population Fragmented Nuclei (%) [4]: 8% and 7%
Population Healthy Nuclei (%) [4]: 86%
Population Hoechst High Intensity Objects (%) [4]: 9% and 6%
Population Membrane Permeable-Phenotype (%) [4]: 6% and 3%
Population Mitochondria Different-Phenotype (%) [4]: 3% and 4%
Population Mitotic Cells (%) [4]: 71% and 57%
Population Normal (%) [4]: 90% and 93%
Population Pyknosed Nuclei (%) [4]: 4% and 6%
Population Tubulin-Different-Phenotype (%) [4]: 29% and 35%
Total Cell Count [4]: 1313 and 975
Population Apoptotic (%) [5]: 22% and 13%
Population Fragmented Nuclei (%) [5]: 15% and 14%
Population Healthy Nuclei (%) [5]: 81% and 83%
Population Hoechst High Intensity Objects (%) [5]: 8%
Population Membrane Permeable-Phenotype (%) [5]: 4% and 5%
Population Mitochondria Different-Phenotype (%) [5]: 1% and 0%
Population Mitotic Cells (%) [5]: 77% and 86%
Population Normal (%) [5]: 91%
Population Pyknosed Nuclei (%) [5]: 3% and 2%
Population Tubulin-Different-Phenotype (%) [5]: 5%
Total Cell Count [5]: 2229 and 2490
Population Apoptotic (%) [6]: 6% and 13%
Population Fragmented Nuclei (%) [6]: 25% and 16%
Population Healthy Nuclei (%) [6]: 73% and 80%
Population Hoechst High Intensity Objects (%) [6]: 9% and 8%
Population Membrane Permeable-Phenotype (%) [6]: 11% and 5%
Population Mitochondria Different-Phenotype (%) [6]: 0%
Population Mitotic Cells (%) [6]: 93% and 86%
Population Normal (%) [6]: 91%
Population Pyknosed Nuclei (%) [6]: 1% and 2%
Population Tubulin-Different-Phenotype (%) [6]: 15% and 21%
Total Cell Count [6]: 3510 and 2285
